# High-throughput results (PubChem)
# bCat KO growth: beta-catenin-lacking colon tumor cell growth suppression; viability, % at 10 µM; actives 1.5% (n = 140,000); AID 818; HCT116 beta-catenin knockout viability, CellTiter-Glo, 60 h; active compounds read low;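 active means viability at or under a set limit, the compound median less 4 SD, cut at about 6% in these data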;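 further: 0% = Hyamine 1622 control at 20 µM and 100% = untreated cell control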
# H69AR inhibit: growth inhibitors of human H69AR lung tumor cells; viability, % at 10 µM; actives 6% (n = 85,000); H69AR lung tumor viability, ATP luminescence, 72 h; active compounds read low;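 active means viability at or below 40%; inactive means viability above 40%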;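 further: multidrug resistant small cell line overexpressing MRP-1 efflux transporter; 100% = mean luminescence of untreated control wells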
# PTEN del growth: suppresses growth of cells with PTEN deletion | actives 1.2% (n = 140,000) | HCT116 PTEN-null viability, CellTiter-Glo, 60 h; active compounds read low | viability, % at 10 µM;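 active means viability at or below a set limit, 4 SD under the median of all tested compounds, cut at about 3.7% in these data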;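 further: PTEN knockout HCT116 line with beta catenin targeted HCT116 as companion control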
# Lung fibro prol: blocks proliferation of human lung fibroblasts. LL 47 human lung fibroblast viability, ATP luminescence; active compounds read low. viability, % at 10 µM. actives 1.1% (n = 85,000);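 active means viability at or below 50% in the single dose screen; inactive means viability above 50%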;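 further: compound exposure lasted 72 h before the ATP readout; 100% = median luminescence of untreated cell-only wells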
#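 Test system: LL 47 human lung fibroblasts / Incubation: 72 h compound exposure at 37 °C after overnight plating / Technique: luminescent ATP detection, CellTiter-Glo / Compound dosing: 0.1% DMSO in all compound wells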
# HUVEC prolif 384: blocks proliferation of human endothelial cells. HUVEC proliferation, CellTiter-Glo luminescence, 72 h; active compounds read low. viability, % at 10 µM (by protocol). actives 1.1% (n = 86,000);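 active means viability at or below 30%; inactive means viability above 30%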;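 further: 100% = median luminescence of DMSO-only cell control wells on each plate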
# * = called active by the depositor; · = no result given. The entries come from a sample that favours hits as a whole.
SMILES,bCat KO growth,H69AR inhibit,PTEN del growth,Lung fibro prol,HUVEC prolif 384
CCN(CC)S(=O)(=O)c1cccc(NC(=O)Nc2cccc(C(F)(F)F)c2)c1,4.2*,·,3.2*,·,·
O=C(OCc1cc2ccccc2[nH]c1=O)c1ccco1,93,86,106,99,97
O=C(c1ccccc1OCc1ccccc1Br)N1CCN(c2ncccn2)CC1,51,28*,40,74,73
O=c1cc(CN2CCN(C/C=C/c3ccccc3)CC2)c2cc(O)c(-c3ccccc3)cc2o1,59,·,57,·,·
Cc1noc(C)c1C(=O)NCCC1=CCCCC1,76,·,84,107,95
CNc1ccc(/C=C2\COc3ccccc3C2=O)cc1[N+](=O)[O-],89,16*,76,96,74
COc1ccc(NC(=O)CN2CCN(CC(=O)Nc3ccccc3Cl)CC2)cc1Cl,98,24*,108,91,81
Cc1nn(C(=O)c2cccs2)c(C)c1CN1C(=O)c2ccccc2C1=O,76,21*,88,81,80
CC(C)OC(=O)CSc1nnc(-c2cccnc2)n1Cc1ccccc1,95,85,111,99,103
O=S(=O)(CCN(CCS(=O)(=O)C(F)(F)F)CC1CCCO1)C(F)(F)F (centres undefined),1.6*,98,1.5*,44*,93
CC(C)(C)c1cnnn1-c1ccc(C(=O)CCl)cc1,102,1.6*,93,16*,40
CN1CCN(C2=Cc3ccc(Cl)cc3Sc3ccc(F)cc32)CC1,10,21*,6,94,3.8*
Cc1c(C#N)c(N)nc2c3c(sc12)NC(=O)CC3c1ccc(Cl)cc1 (centres undefined),19,·,28,·,·
COc1cc(OC)c(C2=NOC(C(=O)NCc3ccc4c(c3)OCO4)C2)cc1Cl (centres undefined),64,22*,60,92,60
C/C(=N\NC(=O)c1ccccc1O)C1C(=O)c2ccccc2C1=O,4.0*,·,5,·,·
CC1(C)Cc2c(c(N3CCOCC3)nc3snc(Br)c23)CO1,97,19*,81,89,94
CC1=CC(=O)C(C(C)C)=C/C1=N/OC(=O)c1cccc([N+](=O)[O-])c1,51,33*,60,87,104
CN(C)CCNC(=O)/C(=C/c1ccc(-c2cccc(Cl)c2)o1)NC(=O)c1ccccc1,1.6*,·,1.6*,·,·
CCOC(=O)CSc1ccc(-c2nc3cc(C)c(C)cc3[nH]2)cn1,99,84,91,77,117
O=C(NCCCN1CCCC1=O)c1nnc(Cc2c(F)cccc2Cl)o1,90,96,91,100,97
CCOc1ccc(N(CC(=O)NC2CCCCC2)C(=O)CSc2nnc(COc3ccccc3)o2)cc1,64,36*,70,97,76
CCSc1ncnc2c1oc1ccccc12,107,87,108,99,94
C/C(CC(=O)N1CCN(C=O)CC1)=N\NC(=O)c1cc2ccccc2cc1O,41,·,51,·,·
Cc1cccc(NC(=O)c2cccnc2)c1,92,100,91,85,99
COc1ccc(NC(=O)c2nc[nH]c2C(=O)Nc2ccccc2C)cc1,17,20*,16,66,53
SMILES,bCat KO growth,H69AR inhibit,PTEN del growth,Lung fibro prol,HUVEC prolif 384
Cc1nc(Nc2ccc3c(c2)OCCO3)c2oc3ccccc3c2n1,55,80,63,96,65
COc1ccc(/C=N/NC(=O)/C(=C/c2ccccc2)CCO)cc1,101,·,95,·,·
O=C(N/N=C/c1ccc(Br)s1)c1ccccc1[N+](=O)[O-],75,·,87,·,·
CCCCc1ccc(Nc2ncccc2C#N)cc1,72,·,73,·,·
Cc1[nH]c(=O)[nH]c(=O)c1NC(=O)c1cccs1,74,99,73,103,106
CC(C)(C)NC(=O)CSc1nc2ccc(NC(=O)CSc3nnc(N)s3)cc2s1,71,·,74,·,·
CCc1cccc(CC)c1NC(=S)NCCc1c(C)[nH]c2ccc(C)cc12,6,·,2.6*,·,·
COc1ccc(N(C(=O)C(C)C)S(=O)(=O)c2cccs2)cc1,83,17*,83,81,65
O=C(Cn1cccc1C(=O)c1ccccc1)NCc1cccs1,75,89,86,98,96
CC1(C)CCCN(C(=O)c2coc(=O)c(Br)c2)C1,90,7.0*,74,98,86
O=C(/C=C/NNC(=O)c1cccc(Br)c1)c1cccc(Br)c1,63,78,59,76,53
CC(C)c1ccc(N(CC(=O)Nc2ccc(S(=O)(=O)N3CCOCC3)cc2)S(C)(=O)=O)cc1,96,30*,84,93,86
COc1ccc2c(c1)c(=O)oc1cc3occ(C(C)(C)C)c3cc12,95,13*,87,58,40
Cc1cccc(N2CCN(C(=O)c3cc4n(n3)C(C(F)(F)F)CC(c3ccco3)N4)CC2)c1C (centres undefined),2.2*,·,3.5*,·,·
COc1ccccc1OCC(=O)N1CCNC1=O,91,95,90,90,91
COc1ccc(OC)c(Nc2nc(-c3sc(C)nc3C)cs2)c1,94,26*,76,94,58
O=C(Nc1ccc(CN2CCOCC2)cc1)c1ccc(-c2ccc(Br)cc2)o1,14,19*,17,75,45
Nc1ccc2nc(-c3ccccc3)[nH]c2c1,81,33*,87,100,86
COc1ccc(CCNC(=O)CCS(=O)(=O)c2cccc3nsnc23)cc1OC,100,97,95,102,92
CC1Cc2ccccc2N1C(=O)c1cc2c(=O)n3ccccc3nc2n1C (centres undefined),61,13*,41,92,52
NC(=O)c1oc2ccccc2c1NC(=O)CCc1ccccc1,95,94,107,99,98
CCOCC(=O)Nc1ccc(S(=O)(=O)NCCc2ccccc2)cc1,81,15*,84,104,110
COc1ccc(/C=N/NC(=O)c2nc(Cl)c(Cl)c(N)c2Cl)cc1COc1ccccc1F,13,·,20,·,·
C#CCSc1nccc(-c2nn(-c3ccc(C)cc3)ccc2=O)n1,88,17*,89,83,64
Cc1ccc(N(CC(O)Cn2c3ccccc3c3ccccc32)S(C)(=O)=O)c(C)c1 (centres undefined),66,17*,53,90,61
COc1ccc(C)cc1Nc1cc(C)nc2nc(C)nn12,58,25*,56,89,77
Cc1ccc(NC(=O)C2C(C(=O)O)C3C=CC2C32CC2)cc1 (centres undefined),100,93,98,94,95
